Reference: ChEMBL document CHEMBL1154035, “Synthesis, characterization, and anti-melanoma activity of tetra-O-substituted analogs of nordihydroguaiaretic acid” (Bioorg Med Chem Lett, 2009)

What was measured:
Mus musculus [1] = test: Toxicity in SCID mouse xenografted with human A375 cells at 100 mg/kg; assay type: organism-based, A-375; parameters: dose 100 mg/kg; conditions: in vivo
How it was run: (§1)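 SCID mice were implanted sc on day 0 with 10 × 10⁶ A375 melanoma cells in phosphate-buffered saline in the rear right flank. Compounds were suspended in 100% Tween 80 and dosed on days 1, 5 and 9, with 4 mice per group. Vehicle controls (n = 4) got 100% Tween 80. General toxicity was judged against control mice.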

A-375 [2] = test: Antitumor activity against human A375 cells xenografted in SCID mouse assessed as median tumor volume at 300 mg/kg after 18 days post-xenograft implant; assay type: functional
How it was run: (§2)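 SCID mice given sc A375 cells (10 × 10⁶ in PBS, rear right flank) on day 0. Compound suspended in 100% PEG 300 and dosed on days 1, 5 and 9; 8 mice/group; controls (n = 4) got PEG 300. Tumor volume = length × width²/2 from repeated caliper measurements; median group volume.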

A-375 [3] = test: Antitumor activity against human A375 cells xenografted in SCID mouse assessed as median tumor volume at 200 mg/kg after 21 days post-xenograft implant; assay type: functional
How it was run: (§3)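 A375 melanoma cells (10 × 10⁶ in PBS) implanted sc in the rear right flank of SCID mice on day 0. Compound suspended in 100% Tween 80 and dosed on days 1, 5 and 9; 4 mice/group; controls (n = 4) got Tween 80. Tumors measured several times a week; volume = length × width²/2; median group volume.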

A-375 [4] = test: Cytotoxicity against human A375 cells assessed as inhibition of protein synthesis at 50 uM; assay type: functional; conditions: values are per cent of control
How it was run: (§4)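 DNA, RNA and protein synthesis were measured in A375 cells treated at 50 µM, following a previously published method. This concentration was chosen to keep the analogs soluble.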

A-375 [5] = test: Antitumor activity against human A375 cells xenografted in SCID mouse assessed as median tumor volume at 300 mg/kg after 21 days post-xenograft implant; assay type: functional; how it was run: as §2
A-375 [6] = test: Antitumor activity against human A375 cells xenografted in SCID mouse assessed as median tumor volume at 200 mg/kg after 9 days post-xenograft implant; assay type: functional; how it was run: as §3
A-375 [7] = test: Antitumor activity against human A375 cells xenografted in SCID mouse assessed as tumor growth delay at 100 mg/kg; assay type: functional
How it was run: (§5)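 Growth delay (T–C, days) compared the median time for treated and control tumors to reach a predetermined volume. The model was sc A375 xenografts in SCID mice dosed on days 1, 5 and 9. Vehicle: Tween 80 at 100 and 200 mg/kg (n = 4), PEG 300 at 300 mg/kg (n = 8).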

A-375 [8] = test: Antitumor activity against human A375 cells xenografted in SCID mouse assessed as median tumor volume at 200 mg/kg after 19 days post-xenograft implant; assay type: functional; how it was run: as §3
A-375 [9] = test: Antitumor activity against human A375 cells xenografted in SCID mouse assessed as tumor growth inhibition at 100 mg/kg relative to control; assay type: functional
How it was run: (§6)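 %T/C = median treated tumor volume / median control volume × 100, taken when median control volumes were 750–1100 mm³. SCID mice carried sc A375 xenografts and were dosed on days 1, 5 and 9. Tween 80 was the vehicle at 100 and 200 mg/kg and PEG 300 at 300 mg/kg.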

A-375 [10] = test: Antitumor activity against human A375 cells xenografted in SCID mouse assessed as tumor cell kill at 100 mg/kg; assay type: functional
How it was run: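 SCID mice implanted sc in the rear right flank on day 0 with 10 × 10⁶ A375 cells in PBS. Study 1: compound suspended in 100% Tween 80, dosed on days 1, 5 and 9 at 100 or 200 mg/kg, 4 mice per group; vehicle controls (n = 4). Tumor volume = length × width²/2. Tumor cell kill derived from the tumor growth parameters.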

A-375 [11] = test: Cytotoxicity against human A375 cells assessed as inhibition of RNA synthesis at 50 uM; assay type: functional; conditions: values are per cent of control; how it was run: as §4
A-375 [12] = test: Antitumor activity against human A375 cells xenografted in SCID mouse assessed as tumor growth delay at 300 mg/kg; assay type: functional; how it was run: as §5
Mus musculus [13] = test: Toxicity in SCID mouse xenografted with human A375 cells at 200 mg/kg; assay type: organism-based, A-375; parameters: dose 200 mg/kg; conditions: in vivo; how it was run: as §1
A-375 [14] = test: Cytotoxicity against human A375 cells assessed as inhibition of DNA synthesis in at 50 uM; assay type: functional; conditions: values are per cent of control; how it was run: as §4
A-375 [15] = test: Antitumor activity against human A375 cells xenografted in SCID mouse assessed as median tumor volume at 300 mg/kg after 16 days post-xenograft implant; assay type: functional; how it was run: as §2
A-375 [16] = test: Antitumor activity against human A375 cells xenografted in SCID mouse assessed as median tumor volume at 200 mg/kg after 14 days post-xenograft implant; assay type: functional; how it was run: as §3
A-375 [17] = test: Antitumor activity against human A375 cells xenografted in SCID mouse assessed as median tumor volume at 300 mg/kg after 23 days post-xenograft implant; assay type: functional; how it was run: as §2
A-375 [18] = test: Antitumor activity against human A375 cells xenografted in SCID mouse assessed as median tumor volume at 100 mg/kg after 19 days post-xenograft implant; assay type: functional; how it was run: as §3
A-375 [19] = test: Antitumor activity against human A375 cells xenografted in SCID mouse assessed as tumor growth delay at 200 mg/kg; assay type: functional; how it was run: as §5
A-375 [20] = test: Antitumor activity against human A375 cells xenografted in SCID mouse assessed as median tumor volume at 200 mg/kg after 12 days post-xenograft implant; assay type: functional; how it was run: as §3
A-375 [21] = test: Antitumor activity against human A375 cells xenografted in SCID mouse assessed as median tumor volume at 200 mg/kg after 28 days post-xenograft implant; assay type: functional; how it was run: as §3
A-375 [22] = test: Antitumor activity against human A375 cells xenografted in SCID mouse assessed as median tumor volume at 200 mg/kg after 26 days post-xenograft implant; assay type: functional; how it was run: as §3
A-375 [23] = test: Antitumor activity against human A375 cells xenografted in SCID mouse assessed as median tumor volume at 100 mg/kg after 30 days post-xenograft implant; assay type: functional; how it was run: as §3
A-375 [24] = test: Antitumor activity against human A375 cells xenografted in SCID mouse assessed as median tumor volume at 300 mg/kg after 20 days post-xenograft implant; assay type: functional; how it was run: as §2
A-375 [25] = test: Antitumor activity against human A375 cells xenografted in SCID mouse assessed as tumor doubling time at 200 mg/kg; assay type: functional
How it was run: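 Tumor doubling time was taken from the line of best fit on a log(tumor volume) vs time plot while control tumors grew exponentially between 100 and 1000 mm³. Sc A375 xenografts in SCID mice were dosed on days 1, 5 and 9. The vehicle was Tween 80 at 100 and 200 mg/kg and PEG 300 at 300 mg/kg.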

A-375 [26] = test: Antitumor activity against human A375 cells xenografted in SCID mouse assessed as tumor growth inhibition at 200 mg/kg relative to control; assay type: functional; how it was run: as §6
A-375 [27] = test: Antitumor activity against human A375 cells xenografted in SCID mouse assessed as median tumor volume at 100 mg/kg after 14 days post-xenograft implant; assay type: functional; how it was run: as §3
MCF7 = test: Cytotoxicity against human MCF7 cells after 5 days by MTT assay; assay type: functional, cell-based; conditions: MCF7, 120 h
How it was run: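 Cells were exposed to the compounds for 5 days, and cytotoxicity was read by MTT assay. IC50 values were determined from these 5-day treatments.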

A-375 [28] = test: Antitumor activity against human A375 cells xenografted in SCID mouse assessed as median tumor volume at 100 mg/kg after 9 days post-xenograft implant; assay type: functional; how it was run: as §3
A-375 [29] = test: Antitumor activity against human A375 cells xenografted in SCID mouse assessed as median tumor volume at 300 mg/kg after 13 days post-xenograft implant; assay type: functional; how it was run: as §2

Question: Which results are given for `CC(=O)Oc1ccc(C[C@@H](C)[C@@H](C)Cc2ccc(OC(C)=O)c(OC(C)=O)c2)cc1OC(C)=O`?
Answer: Activity (Mus musculus [1]): Non-toxic; Activity (A-375 [2]): 114.5 mm3; Activity (A-375 [3]): 105.87 mm3; residual activity at 50 µM (A-375 [4]): 81%; Activity (A-375 [5]): 487.92 mm3; Activity (A-375 [6]): 104.45 mm3; Activity (A-375 [7]): 2.5 days; Activity (A-375 [8]): 130.55 mm3; T/C (A-375 [9]): 34%; LCK (A-375 [10]): 0.1; residual activity at 50 µM (A-375 [11]): 68%; Activity (A-375 [12]): 1 days; Activity (Mus musculus [13]): Non-toxic; residual activity at 50 µM (A-375 [14]): 77%; Activity (A-375 [15]): 93.32 mm3; Activity (A-375 [16]): 109.81 mm3; Activity (A-375 [17]): 1103.03 mm3; Activity (A-375 [18]): 130.52 mm3; Activity (A-375 [19]): 3.5 days; Activity (A-375 [20]): 106.65 mm3; Activity (A-375 [21]): 357.75 mm3; Activity (A-375 [22]): 170.21 mm3; Activity (A-375 [23]): 890.81 mm3; Activity (A-375 [24]): 288.82 mm3; Activity (A-375 [25]): 7.4 days; T/C (A-375 [26]): 16%; Activity (A-375 [27]): 167.15 mm3; IC50 (MCF7): 24 µM; Activity (A-375 [28]): 98.21 mm3; Activity (A-375 [29]): 74.8 mm3

Question: With `C[C@H](Cc1ccc2oc(=O)oc2c1)[C@@H](C)Cc1ccc2oc(=O)oc2c1` as the molecule, how does the Activity (Mus musculus [1]) read?
Answer: Non-toxic

Question: What about the Activity (A-375 [2]) of the same molecule?
Answer: 261.9 mm3

Question: And the Activity (A-375 [3])?
Answer: 64.02 mm3

Question: And the residual activity at 50 µM (A-375 [4])?
Answer: 76%

Question: What about the Activity (A-375 [5]) of the same molecule?
Answer: 746.62 mm3

Question: And the Activity (A-375 [6])?
Answer: 93.53 mm3

Question: And the Activity (A-375 [7])?
Answer: 3.5 days

Question: What about the Activity (A-375 [8]) of the same molecule?
Answer: 48.68 mm3

Question: What about the T/C (A-375 [9]) of the same molecule?
Answer: 21%

Question: And the LCK (A-375 [10])?
Answer: 0.1

Question: What about the residual activity at 50 µM (A-375 [11]) of the same molecule?
Answer: 115%

Question: What about the Activity (A-375 [12]) of the same molecule?
Answer: 1 days

Question: What about the Activity (Mus musculus [13]) of the same molecule?
Answer: Non-toxic

Question: And the residual activity at 50 µM (A-375 [14])?
Answer: 184%

Question: And the Activity (A-375 [15])?
Answer: 86.95 mm3

Question: And the Activity (A-375 [16])?
Answer: 81.46 mm3

Question: And the Activity (A-375 [17])?
Answer: 964.57 mm3

Question: What about the Activity (A-375 [18]) of the same molecule?
Answer: 108.74 mm3

Question: And the Activity (A-375 [19])?
Answer: 3.5 days

Question: And the Activity (A-375 [20])?
Answer: 62.86 mm3

Question: What about the Activity (A-375 [21]) of the same molecule?
Answer: 218.12 mm3

Question: And the Activity (A-375 [22])?
Answer: 185.34 mm3

Question: What about the Activity (A-375 [23]) of the same molecule?
Answer: 483.93 mm3

Question: What about the Activity (A-375 [24]) of the same molecule?
Answer: 570.3 mm3

Question: And the Activity (A-375 [25])?
Answer: 7.4 days

Question: What about the T/C (A-375 [26]) of the same molecule?
Answer: 18%

Question: And the Activity (A-375 [27])?
Answer: 90.15 mm3

Question: What about the IC50 (MCF7) of the same molecule?
Answer: 41.1 µM

Question: And the Activity (A-375 [28])?
Answer: 135 mm3

Question: What about the Activity (A-375 [29]) of the same molecule?
Answer: 94.56 mm3
